Measurements: ChEMBL document CHEMBL1250463, “N(epsilon)-Modified lysine containing inhibitors for SIRT1 and SIRT2” (Bioorg Med Chem, 2010)

How the values were obtained:
[1] = molecular target: T1, NAD-dependent protein deacetylase sirtuin-1 (Homo sapiens) (UniProt Q96EB6); test: Inhibition of GST-SIRT1 at 200 uM after 1 hr by Fluor de Lys fluorescence assay
T1 sequence (whole entry): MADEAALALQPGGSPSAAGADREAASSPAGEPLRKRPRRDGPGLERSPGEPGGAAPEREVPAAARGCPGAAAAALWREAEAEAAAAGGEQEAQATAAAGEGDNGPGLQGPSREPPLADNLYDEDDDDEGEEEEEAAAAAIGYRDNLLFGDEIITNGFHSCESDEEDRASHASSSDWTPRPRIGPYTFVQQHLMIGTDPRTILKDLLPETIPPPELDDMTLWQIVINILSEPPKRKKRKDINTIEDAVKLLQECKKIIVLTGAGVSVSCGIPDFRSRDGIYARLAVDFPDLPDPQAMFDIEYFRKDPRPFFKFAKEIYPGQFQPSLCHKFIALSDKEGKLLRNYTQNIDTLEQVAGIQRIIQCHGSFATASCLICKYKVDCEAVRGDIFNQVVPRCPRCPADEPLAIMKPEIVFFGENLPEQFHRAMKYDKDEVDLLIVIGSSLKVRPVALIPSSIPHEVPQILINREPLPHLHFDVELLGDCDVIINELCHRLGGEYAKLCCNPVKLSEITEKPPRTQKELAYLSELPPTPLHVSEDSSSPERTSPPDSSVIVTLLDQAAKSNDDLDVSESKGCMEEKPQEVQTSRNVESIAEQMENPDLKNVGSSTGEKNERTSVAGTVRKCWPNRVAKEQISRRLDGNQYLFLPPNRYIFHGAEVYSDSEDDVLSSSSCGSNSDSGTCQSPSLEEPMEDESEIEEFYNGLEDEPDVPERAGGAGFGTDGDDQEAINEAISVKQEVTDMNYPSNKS
Procedure, shortened: (§1)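 Recombinant GST-SIRT1 with Fluor de Lys acetylated SIRT1 peptide substrate at 70% of its Km, plus NAD+, in HDAC assay buffer with 1 mg/ml BSA. Buffer, substrate, NAD+ and compound in DMSO (2.5 in 50 total) were preincubated 5 min at rt. Enzyme addition started the reaction, run 1 h at 37 °C. Developer plus 2 mM nicotinamide was then added for 45 min at 37 °C before fluorescence read-out.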

[2] = molecular target: T2, NAD-dependent protein deacetylase sirtuin-2 (Homo sapiens) (UniProt Q8IXJ6); test: Inhibition of GST-SIRT2 at 200 uM after 1 hr by Fluor de Lys fluorescence assay
T2 sequence (whole entry): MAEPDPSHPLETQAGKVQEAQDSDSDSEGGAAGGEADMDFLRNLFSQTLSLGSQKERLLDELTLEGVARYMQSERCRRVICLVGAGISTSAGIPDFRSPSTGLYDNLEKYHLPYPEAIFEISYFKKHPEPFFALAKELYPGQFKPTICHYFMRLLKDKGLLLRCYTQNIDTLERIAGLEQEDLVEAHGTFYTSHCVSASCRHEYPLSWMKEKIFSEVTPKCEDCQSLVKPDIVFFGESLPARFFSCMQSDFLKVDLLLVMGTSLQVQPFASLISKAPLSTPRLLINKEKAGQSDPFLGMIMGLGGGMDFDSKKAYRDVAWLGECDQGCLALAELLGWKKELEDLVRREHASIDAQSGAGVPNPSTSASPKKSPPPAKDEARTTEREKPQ
Procedure, shortened: (§2)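 Recombinant GST-SIRT2 with Fluor de Lys acetylated SIRT2 peptide substrate at 70% of its Km, plus NAD+, in HDAC assay buffer with 1 mg/ml BSA. Compound or DMSO was preincubated 5 min at rt with buffer, substrate and NAD+. Enzyme was added to start the reaction, run 1 h at 37 °C. Developer with 2 mM nicotinamide followed for 45 min at 37 °C, then fluorescence was read.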

[3] = molecular target: T3, NAD-dependent protein deacetylase sirtuin-1 (Homo sapiens, UniProt Q96EB6); test: Inhibition of GST-SIRT1 after 1 hr by Fluor de Lys fluorescence assay; procedure, shortened: as §1
T3 sequence (Q96EB6 whole entry): T1 sequence (whole entry)

[4] = molecular target: T4, NAD-dependent protein deacetylase sirtuin-2 (Homo sapiens, UniProt Q8IXJ6); test: Inhibition of GST-SIRT2 after 1 hr by Fluor de Lys fluorescence assay; procedure, shortened: as §2
T4 sequence (Q8IXJ6 whole entry): T2 sequence (whole entry)

Row | SMILES | inhibition [1] [%] | inhibition [2] [%] | IC50 [3] [µM] | IC50 [4] [µM]
1 | CC(C)(C)OC(=O)NCCCC[C@H](NC(=O)OCc1ccccc1)C(=O)Nc1ccccc1 | 6 | 13 |  | 
2 | CC(=O)N[C@@H](C)C(=O)N[C@@H](CCCCNC(=S)CC(C)C)C(=O)N[C@@H](C)C(=O)O | 100 | 99 | 0.7 | 3.6
3 | CNC(=O)[C@H](C)NC(=O)[C@H](CCCCNC(=O)c1cccn1C)NC(=O)[C@H](C)NC(C)=O | 23 | 41 |  | 
4 | CC(=O)N[C@@H](C)C(=O)N[C@@H](CCCCNC(=O)C=C(C)C)C(=O)N[C@@H](C)C(=O)O | 95 | 52 | 11 | 77
5 | CNC(=O)[C@H](C)NC(=O)[C@H](CCCCNC(=O)C=C(C)C)NC(=O)[C@H](C)NC(C)=O | 96 | 95 | 6.1 | 23
6 | CC(=O)NCCCC[C@H](NC(=O)[C@H](C)NC(C)=O)C(=O)N[C@@H](C)C(=O)O | 62 | 42 | 122 | 223
7 | COC(=O)[C@H](C)NC(=O)[C@H](CCCCNS(=O)(=O)C(F)(F)F)NC(=O)[C@H](C)NC(C)=O | 15 | 4 |  | 
8 | CC(=O)N[C@@H](C)C(=O)N[C@@H](CCCCNC(=O)/C=C(/C)C(F)(F)F)C(=O)N[C@@H](C)C(=O)O | 33 | 20 |  | 
9 | CNC(=O)[C@H](C)NC(=O)[C@H](CCCCNC(=O)c1ccc[nH]1)NC(=O)[C@H](C)NC(C)=O | 36 | 26 |  | 
10 | COC(=O)[C@H](C)NC(=O)[C@H](CCCCNS(C)(=O)=O)NC(=O)[C@H](C)NC(C)=O | 17 | 8 |  | 
11 | COC(=O)[C@H](C)NC(=O)[C@H](CCCCNS(=O)(=O)c1ccc([N+](=O)[O-])cc1)NC(=O)[C@H](C)NC(C)=O | 0 | 5 |  | 
12 | CC(=O)N[C@@H](C)C(=O)N[C@@H](CCCCNC(=O)CC(C)C)C(=O)N[C@@H](C)C(=O)O | 94 | 76 | 12 | 30
13 | COC(=O)[C@H](C)NC(=O)[C@H](CCCCNS(=O)(=O)c1ccc(C)cc1)NC(=O)[C@H](C)NC(C)=O | 1 | 0 |  | 
14 | CNC(=O)[C@H](C)NC(=O)[C@H](CCCCNC(C)=O)NC(=O)[C@H](C)NC(C)=O | 66 | 68 | 88 | 60
15 | CNC(=O)[C@H](C)NC(=O)[C@H](CCCCNC(=O)C(C)(C)C)NC(=O)[C@H](C)NC(C)=O | 82 | 77 | 40 | 66
16 | CC(=[Se])NCCCC[C@H](NC(=O)OCc1ccccc1)C(=O)Nc1ccccc1 | 98 | 99 | 1.8 | 2.7
17 | CC(=O)N[C@@H](C)C(=O)N[C@@H](CCCCNC(C)=S)C(=O)N[C@@H](C)C(=O)O | 100 | 96 | 0.24 | 9.8
18 | CNC(=O)[C@H](C)NC(=O)[C@H](CCCCNC(=O)c1ccc(N(C)C)cc1)NC(=O)[C@H](C)NC(C)=O | 39 | 34 |  | 
19 | CC(=O)N[C@@H](C)C(=O)N[C@@H](CCCCNC(C)=[Se])C(=O)N[C@@H](C)C(=O)O | 100 | 97 | 0.37 | 7.2
20 | CP(C)(=S)NCCCC[C@H](NC(=O)OCc1ccccc1)C(=O)Nc1ccccc1 | 10 | 27 |  | 

Results, then the compound that gave them:

Row | inhibition [1] [%] | inhibition [2] [%] | IC50 [3] [µM] | IC50 [4] [µM] | SMILES
21 | 9 | 2 |  |  | COC(=O)[C@H](C)NC(=O)[C@H](CCCCNC(=O)c1cccnc1)NC(=O)[C@H](C)NC(C)=O
22 | 78 | 74 | 46 | 69 | COC(=O)[C@H](C)NC(=O)[C@H](CCCCNC(=O)C=C(C)C)NC(=O)[C@H](C)NC(C)=O
23 | 48 | 16 | 1770 |  | COC(=O)[C@H](C)NC(=O)[C@H](CCCCNC(=O)CBr)NC(=O)[C@H](C)NC(C)=O
24 | 4 | 0 |  |  | COC(=O)[C@H](C)NC(=O)[C@H](CCCCNC(=O)c1ccccn1)NC(=O)[C@H](C)NC(C)=O
25 | 33 | 54 |  | 129 | COC(=O)[C@H](C)NC(=O)[C@H](CCCCNC(=O)C1=CCCCC1)NC(=O)[C@H](C)NC(C)=O
26 | 24 | 13 |  |  | COC(=O)[C@H](C)NC(=O)[C@H](CCCCNC(=O)N(C)C)NC(=O)[C@H](C)NC(C)=O
27 | 12 | 14 |  |  | COC(=O)[C@H](C)NC(=O)[C@H](CCCCNC(=O)c1ccccc1)NC(=O)[C@H](C)NC(C)=O
28 | 10 | 0 |  |  | COC(=O)[C@H](C)NC(=O)[C@H](CCCCNC(=O)Cc1cccnc1)NC(=O)[C@H](C)NC(C)=O
29 | 26 | 21 |  |  | COC(=O)[C@H](C)NC(=O)[C@H](CCCCNC(=O)Cc1ccccn1)NC(=O)[C@H](C)NC(C)=O
30 | 8 | 0 |  |  | COC(=O)NCCCC[C@H](NC(=O)[C@H](C)NC(C)=O)C(=O)N[C@@H](C)C(=O)OC
31 | 39 | 39 |  |  | C/C=C(\C)C(=O)NCCCC[C@H](NC(=O)[C@H](C)NC(C)=O)C(=O)N[C@@H](C)C(=O)OC
32 | 39 | 57 | 268 | 180 | COC(=O)[C@H](C)NC(=O)[C@H](CCCCNC(C)=O)NC(=O)[C@H](C)NC(C)=O
33 | 20 | 9 |  |  | C/C=C/C(=O)NCCCC[C@H](NC(=O)[C@H](C)NC(C)=O)C(=O)N[C@@H](C)C(=O)OC
34 | 19 | 8 |  |  | COC(=O)[C@H](C)NC(=O)[C@H](CCCCNC(=O)CCl)NC(=O)[C@H](C)NC(C)=O
35 | 53 | 52 | 223 | 338 | COC(=O)[C@H](C)NC(=O)[C@H](CCCCNC(=O)C(C)(C)C)NC(=O)[C@H](C)NC(C)=O
36 | 11 | 3 |  |  | COC(=O)[C@H](C)NC(=O)[C@H](CCCCNC(=O)OCc1ccccc1)NC(=O)[C@H](C)NC(C)=O
